We go through 15 molecules from PMC2855869 (Chemmedchem, 2009).

Molecules are shown by their SMILES.

The target of assay [1] is Recombinant TryR from T. brucei (Trypanosoma brucei brucei, UniProt P39051). Description: DTNB-coupled colourimetric TryR screening/potency assay. In kind it is biochemical.
Assay [2] relates to bloodstream form T. brucei brucei single marker. Kind of assay: Trypanosome growth assay. In kind it is cell-based. The note with it: Trypanosoma brucei, 73 h, read-out: EC50 Parasite. In a few lines: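 Bloodstream-form T. b. brucei single marker in HMI9-T with 10% FCS, 2000 cells/well, added to plates pre-stamped with test compound; media-only column as blank. Ten points from 15 μm to 0.5 nm or 50 μm to 2 nm; final DMSO 0.5%. Incubated 69 h at 37°C, 5% CO2, then resazurin (final 50 μm) for 4 h; fluorescence at ex 528/em 590 nm.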

A further assay concerns the target TryR (Trypanosoma brucei brucei, UniProt P39051). Description: Mode of inhibition studies on TryR. Format: biochemical. The note with it: for Inhibitor constants Ki′: T[S]2 varied, mixed inhibition, second constant; for Mode of inhibiton: TryR, global nonlinear fit of 1/v vs 1/[S] data. Put shortly: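 TryR with 150 μm NADPH, 50 μm DTNB, 20 mU/mL enzyme in 40 mm HEPES, 1 mm EDTA, pH 7.4. Three test-compound levels plus an inhibitor-free row. Started with T[S]2 over 12 points, 500 to 5.8 μm. NADPH was also varied at fixed T[S]2. Rates from linear A412 rise, inspected as 1/v vs 1/[S], then globally fitted to competitive, mixed or uncompetitive equations.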

Assay [3] deals with T1, human glutathione reductase (Homo sapiens, UniProt P00390).
T1 sequence (P00390 44-522): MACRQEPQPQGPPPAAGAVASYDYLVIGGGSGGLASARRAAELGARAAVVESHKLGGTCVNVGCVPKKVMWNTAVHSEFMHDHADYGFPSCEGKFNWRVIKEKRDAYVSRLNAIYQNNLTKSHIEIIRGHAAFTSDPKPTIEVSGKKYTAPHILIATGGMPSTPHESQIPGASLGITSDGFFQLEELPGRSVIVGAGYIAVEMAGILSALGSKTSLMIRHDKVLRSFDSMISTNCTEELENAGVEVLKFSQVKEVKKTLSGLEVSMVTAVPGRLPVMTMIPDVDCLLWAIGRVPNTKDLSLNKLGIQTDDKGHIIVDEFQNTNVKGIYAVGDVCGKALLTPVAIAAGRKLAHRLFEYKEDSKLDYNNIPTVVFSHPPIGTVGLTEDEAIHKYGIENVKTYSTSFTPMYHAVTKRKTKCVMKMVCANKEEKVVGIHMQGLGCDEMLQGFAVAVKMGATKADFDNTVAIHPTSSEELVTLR
Kind of assay: Glutathione reductase. In kind it is biochemical.

Sequence of Recombinant TryR from T. brucei (P39051 whole entry): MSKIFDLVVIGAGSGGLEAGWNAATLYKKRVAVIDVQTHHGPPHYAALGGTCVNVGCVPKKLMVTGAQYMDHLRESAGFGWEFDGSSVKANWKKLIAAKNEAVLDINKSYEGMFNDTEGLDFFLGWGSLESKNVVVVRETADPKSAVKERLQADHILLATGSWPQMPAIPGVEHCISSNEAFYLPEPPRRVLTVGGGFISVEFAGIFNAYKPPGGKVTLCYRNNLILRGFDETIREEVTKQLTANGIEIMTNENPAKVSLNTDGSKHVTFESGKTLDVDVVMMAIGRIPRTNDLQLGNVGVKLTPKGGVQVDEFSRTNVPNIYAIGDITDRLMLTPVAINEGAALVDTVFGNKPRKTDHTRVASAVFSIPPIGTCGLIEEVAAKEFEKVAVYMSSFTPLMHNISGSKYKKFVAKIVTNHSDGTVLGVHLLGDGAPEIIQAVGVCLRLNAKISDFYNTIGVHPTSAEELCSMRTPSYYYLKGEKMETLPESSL
Sequence of TryR (P39051 whole entry): as above

As to `Cc1ccc(-c2cc(C(=O)NCCN(C)C)c3cc(F)ccc3n2)o1` [Compound 26, N-(2-(dimethylamino)ethyl)-6-fluoro-2-(5-methylfuran-2-yl)quinoline-4-carboxamide], the IC50 in assay [1] was above 100 µM.

For `Cc1ccc(-c2cc(C(=O)NCC[N+](C)(C)C)c3cc(Br)ccc3n2)o1` [Compound 3, 6-Bromo-N,N,N-trimethyl-2-(2-(5-methylfuran-2-yl)quinoline-4-carboxamido)ethanaminium iodide], the IC50 in assay [1] amounted to 1.2 µM. In addition, in assay [2], the EC50 was above 50 µM.

In the case of `Cc1ccc(-c2cc(C(=O)NCc3ccccn3)c3ccccc3n2)o1` [Compound 11, 2-(5-Methylfuran-2-yl)-N-(pyridin-2-ylmethyl)quinoline-4-carboxamide], the IC50 in assay [1] was found to be 12.1 µM.

For `Cc1ccc(-c2cc(C(=O)NCc3ccccn3)c3cc(Br)ccc3n2)o1` [Compound 5, 6-Bromo-2-(5-methylfuran-2-yl)-N-(pyridin-2-ylmethyl)quinoline-4-carboxamide], the half-inhibitory concentration (IC50) in assay [1] stood at 4.7 µM. In addition, at TryR, affinity was put at a Ki of 2 ± 0.1 µM, the “Inhibitor constants Ki′” value amounted to 3.0 ± 0.2 µM and the Mode of inhibiton result is given as “linear mixed”. This molecule came in with an IC50 in assay [3] of 33.4 µM. For the same molecule, in assay [2], the concentration giving a half-maximal response (EC50) came out at 18.7 µM.

Turning to `Cc1ccc(-c2cc(C(=O)NCCN(C)C)c3cc(Br)ccc3n2)o1` [Compound 1, 6-Bromo-N-(2-(dimethylamino)ethyl)-2-(5-methylfuran-2-yl)quinoline-4-carboxamide], the IC50 in assay [1] was 1.7 µM. Further, at TryR, the inhibitory constant (Ki) amounted to 1.6 ± 0.2 µM, the “Inhibitor constants Ki′” value amounted to 3.2 ± 0.3 µM and the Mode of inhibiton result is given as “linear mixed”. The same molecule came in with an IC50 in assay [3] above 100 µM. In addition, the EC50 in assay [2] was 10.3 µM.

As to `Cc1ccc(-c2cc(C(=O)NCc3ccccc3)c3cc(Br)ccc3n2)o1` [Compound 15, N-Benzyl-6-bromo-2-(5-methylfuran-2-yl)quinoline-4-carboxamide], the IC50 in assay [1] was above 100 µM.

Take `Cc1ccc(-c2cc(C(=O)NCCN(C)C)c3cc(Br)ccc3n2)s1` [Compound 22, 6-Bromo-N-(2-(dimethylamino)ethyl)-2-(5-methylthiophen-2-yl)quinoline-4-carboxamide]: the IC50 in assay [1] is above 100 µM.

For `Cc1ccc(-c2cc(C(=O)NCCN(C)C)c3ccc(Br)cc3n2)o1` [Compound 9, 7-Bromo-N-(2-(dimethylamino)ethyl)-2-(5-methylfuran-2-yl)quinoline-4-carboxamide], the IC50 in assay [1] amounted to 5.7 µM.

Consider `Cc1ccc(-c2cc(C(=O)NCCc3ccccc3)c3cc(Br)ccc3n2)o1` [Compound 25, 6-bromo-2-(5-methylfuran-2-yl)-N-phenethylquinoline-4-carboxamide], for which, in assay [1], the half-inhibitory concentration (IC50) is above 100 µM.

As for `Cc1ccc(-c2cc(C(=O)NCCN(C)C)c3ccccc3n2)o1` [Compound 12, N-(2-(Dimethylamino)ethyl)-2-(5-methylfuran-2-yl)quinoline-4-carboxamide], the IC50 in assay [1] worked out at 14.4 µM. In addition, the concentration for a half-maximal effect (EC50) in assay [2] amounted to 32.1 µM.

Take `CNCCNC(=O)c1cc(-c2ccc(C)o2)nc2ccc(Br)cc12` [Compound 2, 6-Bromo-N-(2-(methylamino)ethyl)-2-(5-methylfuran-2-yl)quinoline-4-carboxamide]: the IC50 in assay [1] was found to be 1.1 µM. Moreover, the EC50 in assay [2] worked out at 6 µM.

Take `Cc1ccc(-c2cc(C(=O)NCCN(C)C)c3cc(Cl)ccc3n2)o1` [Compound 8, 6-Chloro-N-(2-(dimethylamino)ethyl)-2-(5-methylfuran-2-yl)quinoline-4-carboxamide]: in assay [1], the IC50 is 3.1 µM.

`CN(C)CCNC(=O)c1cc(-c2ccco2)nc2ccc(Br)cc12` [Compound 20, 6-Bromo-N-(2-(dimethylamino)ethyl)-2-(furan-2-yl)quinoline-4-carboxamide]: the IC50 in assay [1] came out at 32.4 µM.

For `Cc1ccc(-c2cc(C(=O)NCCN(C)C)c3cccc(Br)c3n2)o1` [Compound 10, 8-Bromo-N-(2-(dimethylamino)ethyl)-2-(5-methylfuran-2-yl)quinoline-4-carboxamide], the 50% inhibitory concentration (IC50) in assay [1] was 5.8 µM. In addition, the EC50 in assay [2] came to 19.2 µM.

On to `Cc1ccc(-c2cc(C(=O)NCCN3CCOCC3)c3cc(Br)ccc3n2)o1` [Compound 4, 6-Bromo-2-(5-methylfuran-2-yl)-N-(2-morpholinoethyl)quinoline-4-carboxamide], for which the IC50 in assay [1] turned out to be 4.2 µM. Further, on TryR, the affinity corresponds to a Ki of 3 ± 0.2 µM, the “Inhibitor constants Ki′” value was found to be 4.3 ± 0.3 µM and the Mode of inhibiton result is recorded as “linear mixed”. For the same molecule, half-maximal inhibition in assay [3] (IC50) was put at 74.2 µM. In addition, the EC50 in assay [2] stood at 25.6 µM.

For orientation: IC50 means the point on the concentration scale where inhibition reaches its midpoint. The EC50 is the concentration that produces a half-maximal response. The Ki is the dissociation constant of the complex between target and ligand, obtained from inhibition or displacement.
